Test results taken from article PMC6720533 (Biomolecules & Therapeutics, 2019).

Legend:
recombinant human CK2α1 = recombinant human CK2α1 (Homo sapiens, UniProt P68400); assay: CK2 kinase activity assay; assay type: biochemical; conditions: 60 min
How it was run: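 Recombinant human CK2α1 (50 ng) was incubated with 2.5 μg CK2α1 substrate, 10 μM ATP, and test compound, reference inhibitor or DMSO for 60 min at room temperature. ADP-Glo reagent stopped the reaction and depleted remaining ATP. Detection reagent then converted ADP to ATP for luciferase/luciferin luminescence, which tracks the ADP formed as the measure of kinase activity.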

p70S6K = p70S6K (Homo sapiens, UniProt P23443); assay: Kinase activity screening; assay type: biochemical; conditions: FX-9 at 2.5 μM, ATP at Km (15 μM)
How it was run: (§1)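 Radiometric kinase-panel screen of 58 human kinases, measuring substrate phosphorylation. […] Activity is given as % of the mean positive-control kinase activity (100%). Below 30% counts as a strong hit, 30–70% as a partial hit, and above 70% as no hit.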

SRPK1 = SRPK1 (Homo sapiens, UniProt Q96SB4); assay: Kinase activity screening; assay type: biochemical; conditions: FX-9 at 2.5 μM, ATP at Km (10 μM)
How it was run: as §1

pERK = assay: Western blot, RS4; assay type: cell-based, human; conditions: RS4;11, 2.5 μM or 5.0 μM, 48 h
How it was run: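 SEM or RS4;11 cells took DMSO, 2.5 or 5.0 μM test compound for 48 h. Cells (1–5×10^6) were lysed in RIPA buffer with sonication, run on SDS gels, blotted to PVDF and imaged by near-infrared fluorescence. Bands were normalised to GAPDH, and the phospho/total protein ratio was set relative to DMSO control (=1).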

PKBα = PKBα (Homo sapiens, UniProt P31749); assay: Kinase activity screening; assay type: biochemical; conditions: FX-9 at 2.5 μM, ATP at Km (155 μM)
Sequence of PKBα (P31749 whole entry): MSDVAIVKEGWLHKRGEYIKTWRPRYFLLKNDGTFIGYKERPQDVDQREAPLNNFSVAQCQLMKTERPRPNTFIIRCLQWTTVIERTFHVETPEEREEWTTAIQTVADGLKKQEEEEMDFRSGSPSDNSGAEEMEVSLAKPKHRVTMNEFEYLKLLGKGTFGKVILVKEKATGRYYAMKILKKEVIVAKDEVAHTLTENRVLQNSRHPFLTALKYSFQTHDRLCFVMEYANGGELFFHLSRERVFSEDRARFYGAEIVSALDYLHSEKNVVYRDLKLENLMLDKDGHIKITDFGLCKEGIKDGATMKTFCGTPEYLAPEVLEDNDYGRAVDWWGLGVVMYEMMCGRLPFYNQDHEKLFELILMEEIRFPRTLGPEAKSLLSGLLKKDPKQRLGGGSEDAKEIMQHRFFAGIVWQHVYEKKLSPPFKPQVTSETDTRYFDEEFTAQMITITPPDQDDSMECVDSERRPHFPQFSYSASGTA
How it was run: (§2)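 Radiometric substrate-phosphorylation screen covering a panel of 58 human kinases run by a contract service. […] Activity is given as a percentage of mean activity in positive control samples (100%). Values <30% were scored strong hits, 30–70% partial hits and >70% no hit.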

PAK2 = PAK2 (Homo sapiens, UniProt Q13177); assay: Kinase activity screening; assay type: biochemical; conditions: FX-9 at 2.5 μM, ATP at Km (90 μM)
How it was run: as §2

EGFR = EGFR (Homo sapiens, UniProt P00533); assay: Kinase activity screening; assay type: biochemical; conditions: FX-9 at 2.5 μM, ATP at Km (10 μM)
Sequence of EGFR (P00533 25-1210): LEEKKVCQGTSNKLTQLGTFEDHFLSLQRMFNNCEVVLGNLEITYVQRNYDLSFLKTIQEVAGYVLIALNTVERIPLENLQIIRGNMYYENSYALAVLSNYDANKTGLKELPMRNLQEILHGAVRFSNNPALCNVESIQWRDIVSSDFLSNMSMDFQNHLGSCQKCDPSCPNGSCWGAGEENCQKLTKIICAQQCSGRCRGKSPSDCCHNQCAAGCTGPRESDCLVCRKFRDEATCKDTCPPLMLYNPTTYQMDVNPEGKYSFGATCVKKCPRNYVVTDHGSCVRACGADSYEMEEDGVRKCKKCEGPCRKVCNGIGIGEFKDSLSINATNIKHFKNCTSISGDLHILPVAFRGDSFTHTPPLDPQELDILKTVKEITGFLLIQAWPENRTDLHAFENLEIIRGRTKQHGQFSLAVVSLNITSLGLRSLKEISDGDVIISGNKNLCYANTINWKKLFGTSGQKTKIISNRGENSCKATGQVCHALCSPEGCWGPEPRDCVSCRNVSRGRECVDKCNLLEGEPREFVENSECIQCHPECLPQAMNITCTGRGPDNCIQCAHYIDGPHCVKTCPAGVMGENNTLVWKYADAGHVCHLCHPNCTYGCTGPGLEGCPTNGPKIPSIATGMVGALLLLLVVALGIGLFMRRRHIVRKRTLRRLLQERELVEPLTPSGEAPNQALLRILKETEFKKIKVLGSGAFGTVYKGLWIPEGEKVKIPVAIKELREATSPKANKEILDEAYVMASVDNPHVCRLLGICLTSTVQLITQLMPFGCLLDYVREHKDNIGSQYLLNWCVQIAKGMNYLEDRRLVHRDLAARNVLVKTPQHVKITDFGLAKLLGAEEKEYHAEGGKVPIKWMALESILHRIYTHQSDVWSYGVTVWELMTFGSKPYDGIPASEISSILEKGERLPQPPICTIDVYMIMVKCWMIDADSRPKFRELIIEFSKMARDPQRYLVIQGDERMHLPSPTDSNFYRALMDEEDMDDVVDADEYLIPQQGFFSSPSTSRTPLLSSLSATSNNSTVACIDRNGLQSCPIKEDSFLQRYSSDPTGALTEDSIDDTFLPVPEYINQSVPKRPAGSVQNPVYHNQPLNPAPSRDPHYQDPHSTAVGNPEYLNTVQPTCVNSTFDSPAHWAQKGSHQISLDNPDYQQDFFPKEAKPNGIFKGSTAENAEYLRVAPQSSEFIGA
How it was run: as §2

PI3 Kinase (p110b/p85a) = PI3 Kinase (p110b/p85a) (Homo sapiens, UniProt P42338); assay: Kinase activity screening; assay type: biochemical; conditions: FX-9 at 2.5 μM, ATP at Km (200 μM)
How it was run: as §2

RS4;11 cells [1] = assay: Apoptosis, Annexin V FITC / propidium iodide flow cytometry; assay type: cell-based, human; conditions: RS4;11, 5 μM, 72 h; DMSO 11.7%
ASK1 = ASK1 (Homo sapiens, UniProt Q99683); assay: Kinase activity screening; assay type: biochemical; conditions: FX-9 at 2.5 μM, ATP at Km (200 μM)
How it was run: as §2

CEM cells [2] = assay: Apoptosis, Annexin V FITC / propidium iodide flow cytometry; assay type: cell-based, human; conditions: 5 μM, 72 h, DMSO 7.3%
Jurkat cells [3] = assay: as above; assay type: cell-based, human; conditions: 5 μM, 72 h, DMSO 18.7%
NEK2 = NEK2 (Homo sapiens, UniProt P51955); assay: Kinase activity screening; assay type: biochemical; conditions: FX-9 at 2.5 μM, ATP at Km (120 μM)
Sequence of NEK2 (P51955 whole entry): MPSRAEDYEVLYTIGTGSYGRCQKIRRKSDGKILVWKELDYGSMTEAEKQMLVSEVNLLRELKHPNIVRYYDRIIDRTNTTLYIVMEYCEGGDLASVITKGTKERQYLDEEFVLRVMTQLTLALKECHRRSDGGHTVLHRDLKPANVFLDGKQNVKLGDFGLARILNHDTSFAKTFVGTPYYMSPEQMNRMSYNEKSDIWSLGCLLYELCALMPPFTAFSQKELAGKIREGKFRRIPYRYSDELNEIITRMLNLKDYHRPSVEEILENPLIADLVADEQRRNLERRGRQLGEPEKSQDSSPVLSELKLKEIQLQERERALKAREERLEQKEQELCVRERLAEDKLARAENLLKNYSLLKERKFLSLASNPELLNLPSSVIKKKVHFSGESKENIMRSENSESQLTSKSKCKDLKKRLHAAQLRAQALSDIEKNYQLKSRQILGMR
How it was run: as §2

IKKα = IKKα (Homo sapiens, UniProt O15111); assay: Kinase activity screening; assay type: biochemical; conditions: FX-9 at 2.5 μM, ATP at Km (10 μM)
How it was run: as §2

EphA5 = EphA5 (Homo sapiens, UniProt P54756); assay: Kinase activity screening; assay type: biochemical; conditions: FX-9 at 2.5 μM, ATP at Km (10 μM)
Sequence of EphA5 (P54756 25-1037): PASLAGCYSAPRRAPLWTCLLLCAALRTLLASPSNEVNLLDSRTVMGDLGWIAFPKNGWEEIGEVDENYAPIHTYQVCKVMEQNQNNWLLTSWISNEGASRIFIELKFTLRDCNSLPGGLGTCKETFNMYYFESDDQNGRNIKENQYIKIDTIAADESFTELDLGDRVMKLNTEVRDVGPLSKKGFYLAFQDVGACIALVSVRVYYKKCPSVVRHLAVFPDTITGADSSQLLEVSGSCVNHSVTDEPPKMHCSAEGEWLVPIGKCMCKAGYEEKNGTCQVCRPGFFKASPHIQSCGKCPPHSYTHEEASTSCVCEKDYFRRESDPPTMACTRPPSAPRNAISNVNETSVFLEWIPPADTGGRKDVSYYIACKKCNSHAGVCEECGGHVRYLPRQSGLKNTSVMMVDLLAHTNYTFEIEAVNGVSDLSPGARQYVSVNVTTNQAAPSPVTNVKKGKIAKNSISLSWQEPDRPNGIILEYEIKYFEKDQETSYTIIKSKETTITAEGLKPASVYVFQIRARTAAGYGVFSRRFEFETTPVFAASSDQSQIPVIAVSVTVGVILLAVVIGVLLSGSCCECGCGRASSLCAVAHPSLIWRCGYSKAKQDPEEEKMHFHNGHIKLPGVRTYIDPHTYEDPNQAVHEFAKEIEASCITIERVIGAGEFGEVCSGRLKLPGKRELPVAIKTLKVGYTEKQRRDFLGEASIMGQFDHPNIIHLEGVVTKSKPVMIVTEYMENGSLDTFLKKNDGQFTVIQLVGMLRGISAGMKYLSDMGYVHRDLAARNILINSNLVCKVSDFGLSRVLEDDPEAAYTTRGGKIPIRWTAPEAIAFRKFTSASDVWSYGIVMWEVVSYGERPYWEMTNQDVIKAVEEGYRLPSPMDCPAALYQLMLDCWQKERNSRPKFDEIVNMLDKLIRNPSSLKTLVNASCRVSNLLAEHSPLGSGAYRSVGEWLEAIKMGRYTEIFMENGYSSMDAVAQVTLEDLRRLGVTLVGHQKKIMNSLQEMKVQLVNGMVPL
How it was run: as §2

c-RAF = c-RAF (Homo sapiens, UniProt P04049); assay: Kinase activity screening; assay type: biochemical; conditions: FX-9 at 2.5 μM, ATP at Km (120 μM)
Sequence of c-RAF (P04049 whole entry): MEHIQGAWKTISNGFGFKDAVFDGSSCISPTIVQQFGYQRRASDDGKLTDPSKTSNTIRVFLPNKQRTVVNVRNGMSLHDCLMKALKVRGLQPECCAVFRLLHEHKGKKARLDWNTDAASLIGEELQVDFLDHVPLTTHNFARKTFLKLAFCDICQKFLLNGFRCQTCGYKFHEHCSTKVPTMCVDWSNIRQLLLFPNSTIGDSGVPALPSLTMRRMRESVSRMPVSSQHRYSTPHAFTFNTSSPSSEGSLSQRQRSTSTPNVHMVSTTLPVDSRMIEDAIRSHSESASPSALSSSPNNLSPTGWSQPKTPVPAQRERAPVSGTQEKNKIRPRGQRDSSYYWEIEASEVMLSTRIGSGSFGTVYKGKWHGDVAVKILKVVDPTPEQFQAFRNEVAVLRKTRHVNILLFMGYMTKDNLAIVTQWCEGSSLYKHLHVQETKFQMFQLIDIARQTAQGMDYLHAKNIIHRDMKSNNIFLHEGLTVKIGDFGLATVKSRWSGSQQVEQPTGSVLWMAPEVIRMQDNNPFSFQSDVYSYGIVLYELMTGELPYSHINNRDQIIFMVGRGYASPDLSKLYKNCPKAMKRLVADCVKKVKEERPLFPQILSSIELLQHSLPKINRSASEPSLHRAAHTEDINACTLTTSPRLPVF
How it was run: as §1

CEM cells [4] = assay: Proliferation, viable cell count by trypan blue exclusion; assay type: cell-based, human; conditions: 72 h
How it was run: (§3)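 Human B-ALL (SEM, RS4;11) and T-ALL (Jurkat, CEM) lines were grown with 10% heat-inactivated FBS and penicillin/streptomycin at 37°C, 5% CO2. Cells took test compound at 0.1–5.0 μM (methods: 0.5–5.0 μM) or DMSO for up to 72 h. Viable cells were counted by trypan blue exclusion and expressed relative to control (100%). IC50 came from three separate experiments, each in triplicate.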

Jurkat cells [5] = assay: WST-1 metabolic activity assay; assay type: cell-based; conditions: Homo sapiens, 72 h, read-out: metabolic activity
How it was run: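 Test compound came from a 10 mM DMSO stock. Cells were seeded at 5×10^4/well in triplicate with 5 or 10 μM final compound; controls got matched DMSO. After 72 h at 37°C, 5% CO2, WST-1 was added for a further 3 h. Absorbance was read at 450 nm (reference 620 nm), and metabolic activity given as % of DMSO control.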

PKCθ = PKCθ (Homo sapiens, UniProt Q04759); assay: Kinase activity screening; assay type: biochemical; conditions: FX-9 at 2.5 μM, ATP at Km (15 μM)
How it was run: as §1

RS4;11 cells [6] = assay: Proliferation, viable cell count by trypan blue exclusion; assay type: cell-based, human
How it was run: as §3

IRAK4 = IRAK4 (Homo sapiens, UniProt Q9NWZ3); assay: Kinase activity screening; assay type: biochemical; conditions: FX-9 at 2.5 μM, ATP at Km (200 μM)
Sequence of IRAK4 (Q9NWZ3 whole entry): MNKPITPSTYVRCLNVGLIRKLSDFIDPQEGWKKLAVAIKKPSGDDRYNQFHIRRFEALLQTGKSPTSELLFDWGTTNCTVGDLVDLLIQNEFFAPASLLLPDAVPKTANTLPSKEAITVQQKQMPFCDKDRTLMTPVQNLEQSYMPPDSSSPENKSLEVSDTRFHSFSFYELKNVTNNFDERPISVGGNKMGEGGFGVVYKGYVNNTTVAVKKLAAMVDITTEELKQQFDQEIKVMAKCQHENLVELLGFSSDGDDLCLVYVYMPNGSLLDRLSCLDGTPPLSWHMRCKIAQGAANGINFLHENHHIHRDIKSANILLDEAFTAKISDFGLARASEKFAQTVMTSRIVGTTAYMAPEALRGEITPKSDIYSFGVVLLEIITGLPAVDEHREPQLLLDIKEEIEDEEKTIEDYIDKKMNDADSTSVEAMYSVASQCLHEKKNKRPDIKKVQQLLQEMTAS
How it was run: as §2

SEM cells = assay: Apoptosis, Annexin V FITC / propidium iodide flow cytometry; assay type: cell-based, human; conditions: 5 μM, 72 h, DMSO 7.4%
CDK6/cyclinD3 = CDK6/cyclinD3 (Homo sapiens, UniProt Q00534); assay: Kinase activity screening; assay type: biochemical; conditions: FX-9 at 2.5 μM, ATP at Km (200 μM)
How it was run: as §2

MEK1 = MEK1 (Homo sapiens, UniProt Q02750); assay: Kinase activity screening; assay type: biochemical; conditions: FX-9 at 2.5 μM, ATP at Km (10 μM)
Sequence of MEK1 (Q02750 whole entry): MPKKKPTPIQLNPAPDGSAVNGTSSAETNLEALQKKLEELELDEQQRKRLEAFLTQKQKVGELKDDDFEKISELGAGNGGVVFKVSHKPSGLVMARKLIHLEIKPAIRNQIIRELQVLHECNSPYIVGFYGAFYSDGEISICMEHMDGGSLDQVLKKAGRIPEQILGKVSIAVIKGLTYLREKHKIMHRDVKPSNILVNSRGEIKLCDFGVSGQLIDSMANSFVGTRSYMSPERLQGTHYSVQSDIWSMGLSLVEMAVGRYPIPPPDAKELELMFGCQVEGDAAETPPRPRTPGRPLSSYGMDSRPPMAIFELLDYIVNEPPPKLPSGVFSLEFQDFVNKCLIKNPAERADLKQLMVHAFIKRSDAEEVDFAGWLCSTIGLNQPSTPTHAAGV
How it was run: as §2

PKA = PKA (Homo sapiens, UniProt P17612); assay: Kinase activity screening; assay type: biochemical; conditions: FX-9 at 2.5 μM, ATP at Km (10 μM)
How it was run: as §2

GSK3β = GSK3β (Homo sapiens, UniProt P49841); assay: Kinase activity screening; assay type: biochemical; conditions: FX-9 at 2.5 μM, ATP at Km (15 μM)
How it was run: as §2

EphB4 = EphB4 (Homo sapiens, UniProt P54760); assay: Kinase activity screening; assay type: biochemical; conditions: FX-9 at 2.5 μM, ATP at Km (10 μM)
How it was run: as §2

PDGFRβ = PDGFRβ (Homo sapiens, UniProt P09619); assay: Kinase activity screening; assay type: biochemical; conditions: FX-9 at 2.5 μM, ATP at Km (200 μM)
How it was run: as §2

Sequence of recombinant human CK2α1 (P68400 whole entry): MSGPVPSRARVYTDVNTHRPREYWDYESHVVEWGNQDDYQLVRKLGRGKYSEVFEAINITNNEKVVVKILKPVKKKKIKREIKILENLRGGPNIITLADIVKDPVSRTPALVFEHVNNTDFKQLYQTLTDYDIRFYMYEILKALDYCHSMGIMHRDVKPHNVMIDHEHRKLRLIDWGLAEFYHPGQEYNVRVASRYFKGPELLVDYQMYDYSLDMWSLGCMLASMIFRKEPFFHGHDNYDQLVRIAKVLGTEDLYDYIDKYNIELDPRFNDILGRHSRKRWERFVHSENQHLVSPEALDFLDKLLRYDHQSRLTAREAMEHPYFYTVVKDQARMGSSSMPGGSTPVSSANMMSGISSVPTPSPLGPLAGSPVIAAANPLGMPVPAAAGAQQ

How did the CK2 enzyme activity (recombinant human CK2α1; 10 μM FX-9, 10 μM ATP) turn out when `Cc1ccc(-c2cc3ccccc3c(N)n2)cc1` [FX-9, 3-(p-Tolyl)isoquinolin-1-amine] was run?
Its CK2 enzyme activity is “not changed significantly”.

What about the CK2 enzyme activity (recombinant human CK2α1; increasing concentrations, 10 μM ATP) of the same compound?
The CK2 enzyme activity was “No changes of CK2 enzyme activity”.

And the “Kinase activity (% control)” value (p70S6K)?
Its value is 85 % control.

What about the “Kinase activity (% control)” value (SRPK1) of the same compound?
Its value is 94 % control.

What about the “pERK level (western blot)” value (pERK) of the same compound?
The value was “dose dependent increase”.

And the “Kinase activity (% control)” value (PKBα)?
Its value is 98 % control.

What about the “Kinase activity (% control)” value (PAK2) of the same compound?
The value was 88 % control.

What about the “Kinase activity (% control)” value (EGFR) of the same compound?
The value was 101 % control.

And the “Kinase activity (% control)” value (PI3 Kinase (p110b/p85a))?
The value was 97 % control.

And the “Apoptosis (total of early apoptotic and late apoptotic and necrotic cells)” value (from here on “Apoptosis”) (RS4;11 cells [1])?
Its value is 84.6%.

And the “Kinase activity (% control)” value (ASK1)?
The value was 101 % control.

And the “Apoptosis” value (CEM cells [2])?
Its value is 90.4%.

And the “Apoptosis” value (Jurkat cells [3])?
The value was 48.7%.

What about the “Kinase activity (% control)” value (NEK2) of the same compound?
The value was 106 % control.

What about the “Kinase activity (% control)” value (IKKα) of the same compound?
Its value is 91 % control.

What about the “Kinase activity (% control)” value (EphA5) of the same compound?
Its value is 98 % control.

What about the “Kinase activity (% control)” value (c-RAF) of the same compound?
Its value is 92 % control.

And the “Proliferation compared to control cells (100%)” value (CEM cells [4]; CEM, 2.5 μM)?
Its value is 24.1%.

What about the IC50 (CEM cells [4]; Homo sapiens, CCRF-CEM, read-out: IC50 based on proliferation) of the same compound?
Its IC50 is 1940 ± 30 nM.

What about the viability at 5 µM (Jurkat cells [5]) of the same compound?
The viability at 5 µM was 10.4%.

What about the viability at 10 µM (Jurkat cells [5]) of the same compound?
The viability at 10 µM was 13.6%.

And the “Kinase activity (% control)” value (PKCθ)?
The value was 96 % control.

What about the IC50 (RS4;11 cells [6]; Homo sapiens, RS4-11, 72 h, read-out: IC50 based on proliferation) of the same compound?
Its IC50 is 540 ± 20 nM.

What about the “Proliferation compared to control cells (=100%)” value (RS4;11 cells [6]; RS4;11, 0.5 μM, 72 h) of the same compound?
The value was 60.0%.

What about the “Kinase activity (% control)” value (IRAK4) of the same compound?
Its value is 95 % control.

And the “Apoptosis” value (SEM cells)?
The value was 75.9%.

And the “Kinase activity (% control)” value (CDK6/cyclinD3)?
The value was 103 % control.

And the “Kinase activity (% control)” value (MEK1)?
Its value is 90 % control.

And the “Kinase activity (% control)” value (PKA)?
Its value is 92 % control.

What about the “Kinase activity (% control)” value (GSK3β) of the same compound?
The value was 88 % control.

What about the “Kinase activity (% control)” value (EphB4) of the same compound?
The value was 83 % control.

And the “Kinase activity (% control)” value (PDGFRβ)?
Its value is 99 % control.
